Experimental data as given in PubChem BioAssay AID493091 (Sanford-Burnham Center for Chemical Genomics, 2011).
Hit rate of the full screen: of about 340,000 compounds, about 3,000 (0.88%) were called active. This excerpt belongs to a sample that is enriched for actives. A number with no mark means an inactive call.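 The calls were made as follows: active = inhibition above about 50% at 20 µM (limit read from the data); inactive = the rest.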

These compounds were tested against Carboxy-terminal domain RNA polymerase II polypeptide A small phosphatase 1 (Homo sapiens) (UniProt Q9GZU7) (assay: Scp-1 phosphatase inhibitors, primary screen, biochemical, colorimetric, uHTS (AID 493091;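 also: plate controls were DMSO wells with enzyme for no effect and wells lacking enzyme for full effect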)). Conditions: Recombinant Scp1, phosphopeptide, malachite green phosphate absorbance; at 20 µM; hits give high values.
In short: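 Test system: SCP-1 catalytic domain; Buffer or medium: Acidic Tris acetate buffer with magnesium and detergent; Also added: Phosphorylated 17-residue peptide substrate; Compound: single 20 µM dose, 1% DMSO; Schedule: enzyme reaction 45 min at room temperature, colour 5 min, stabilisation 30 min; Signal: Phosphate-binding colour reagent, absorbance read at 630 nm.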

Chain of Carboxy-terminal domain RNA polymerase II polypeptide A small phosphatase 1 (Homo sapiens) (Q9GZU7 76-261 limits assumed): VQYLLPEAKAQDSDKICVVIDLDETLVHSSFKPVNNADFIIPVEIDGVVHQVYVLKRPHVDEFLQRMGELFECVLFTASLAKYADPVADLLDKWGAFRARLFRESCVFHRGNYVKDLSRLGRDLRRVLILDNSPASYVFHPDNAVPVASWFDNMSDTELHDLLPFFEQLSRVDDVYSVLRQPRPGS

Row | Compound | inhibition
1 | Cc1ccc(C2CN(C)CC2C(=O)c2ccc(F)cc2)cc1 (stereo not given) | 2.83%
2 | COc1ccccc1N=C1SCCCN1C | 95.3% (active)
3 | CC(=O)N(C1=NCCCS1)c1ccccc1F | -8.48%
4 | COc1ccc2c(c1)NP(=S)(c1ccccc1)N2 (stereo not given) | 0.52%
5 | O=c1[nH]c(=O)n(CCc2ccccc2)c(O)c1/C=N/N1CCOCC1 | -5.04%
6 | O=C1NC(=O)N(Cc2ccco2)C(=O)/C1=C\c1ccc(-c2ccc(F)cc2)o1 | 5.05%
7 | CCN(CC)C(=O)Oc1ccc(NC(=O)N2CCOCC2)cc1 | -3.55%
8 | CCN(CC)CCOC(=O)c1cc2cc(COC)ccc2o1 | 70.7% (active)
9 | Cc1ccc(S(=O)(=O)N(C)c2ccc(C(=O)NCC3(N(C)C)CCCCC3)cc2)cc1 | -2.43%
10 | Cc1ccc(C)c(NC2=NCCCS2)c1 | -6%
11 | O=C(NCC(c1cccnc1)N1CCN(c2ccccc2)CC1)Oc1ccccc1 (stereo not given) | -0.44%
12 | Nc1ccc(Cc2ccc(N)c(Cl)c2)cc1Cl | -6.26%
13 | COc1ccc(N2C(=O)/C(=C/c3ccco3)C(=O)NC2=S)cc1 | 92.7% (active)
14 | CN1CCN(Cc2ccc(OC(F)(F)F)cc2)CC1 | 22.4%
15 | O=C(Cc1ccc(Cl)cc1)NCCN1CCN(C(=O)Cc2ccc(Cl)cc2)CC1 | -8.32%
16 | CC1CNCCN1c1ccc(Cl)cc1 (stereo not given) | 2.17%
17 | O=c1[nH]c(=O)n(CCc2ccc(F)cc2)c(O)c1/C=N/N1CCCCC1 | 51% (active)
18 | CN(C)C(=O)Oc1ccc2c(c1)O/C(=C\c1ccccc1)C2=O | -15.9%
19 | CC(=O)Nc1ccc(C(=O)C(Cc2ccccc2)N(C)C)cc1 (stereo not given) | -12.1%
20 | O=c1[nH]c(=O)n(-c2ccc(F)cc2)c(O)c1C=NCCN1CCCCC1 | -0.8%
21 | COC(=O)C1=C(c2cc3ccccc3s2)C[C@@H]2CC[C@H]1N2C(=O)NCc1cccc2ccccc12 | -7.13%
22 | CSc1ccc(C(=O)C2CCCN(Cc3ccn[nH]3)C2)cc1 (stereo not given) | -7.2%
23 | COc1cccc(N2C(=O)NC(=O)/C(=C\c3ccc([N+](=O)[O-])s3)C2=O)c1 | 17.3%
24 | O=C(O)CCn1cc(C=C2C(=O)NC(=S)NC2=O)c(-c2cccc(Br)c2)n1 | 69.2% (active)
25 | COc1ccccc1N=Nc1c(O)[nH]c(=S)[nH]c1=O | 9.19%
